This note sets out measurements from ChEMBL document CHEMBL1926607 (J Med Chem, 2011).

Experiment [1] addresses T1, 5-hydroxytryptamine receptor 1A (Rattus norvegicus, UniProt P19327).
T1 sequence (P19327 whole entry): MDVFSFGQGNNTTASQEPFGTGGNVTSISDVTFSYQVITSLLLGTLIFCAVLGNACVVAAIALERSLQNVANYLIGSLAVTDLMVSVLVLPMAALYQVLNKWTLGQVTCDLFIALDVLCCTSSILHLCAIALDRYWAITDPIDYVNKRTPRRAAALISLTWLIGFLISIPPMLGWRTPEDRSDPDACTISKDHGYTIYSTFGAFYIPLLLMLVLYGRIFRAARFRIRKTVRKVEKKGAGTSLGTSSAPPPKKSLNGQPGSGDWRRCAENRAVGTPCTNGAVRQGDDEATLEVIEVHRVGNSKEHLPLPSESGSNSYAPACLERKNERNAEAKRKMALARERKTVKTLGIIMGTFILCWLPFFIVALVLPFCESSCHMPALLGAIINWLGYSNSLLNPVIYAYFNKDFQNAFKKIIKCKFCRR
Nature of the experiment: Displacement of [3H]-8-OH-DPAT from 5-HT1A receptor in Sprague-Dawley albinus rat cerebral cortex membranes after 15 mins. It is filed as cell membranes, Membrane.

Experiment [2] deals with 5-hydroxytryptamine receptor 4 (Rattus norvegicus, UniProt Q62758). Nature of the experiment: Displacement of [3H]GR113808 from 5HT4 receptor in Sprague-Dawley albinus rat striatal membranes after 30 mins by scintillation counting. The format is cell membranes, Membrane.
Chain of 5-hydroxytryptamine receptor 4 (Q62758 whole entry): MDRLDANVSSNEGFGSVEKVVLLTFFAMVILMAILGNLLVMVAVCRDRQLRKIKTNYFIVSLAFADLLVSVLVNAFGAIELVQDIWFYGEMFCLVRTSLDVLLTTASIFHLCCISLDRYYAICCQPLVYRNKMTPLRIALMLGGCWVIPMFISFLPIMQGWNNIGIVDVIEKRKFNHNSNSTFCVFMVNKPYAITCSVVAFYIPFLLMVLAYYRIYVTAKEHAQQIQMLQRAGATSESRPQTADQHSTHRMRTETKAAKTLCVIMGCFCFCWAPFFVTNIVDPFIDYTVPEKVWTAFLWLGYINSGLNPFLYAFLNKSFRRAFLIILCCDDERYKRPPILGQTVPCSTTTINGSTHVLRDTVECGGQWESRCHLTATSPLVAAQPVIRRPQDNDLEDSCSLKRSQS
Experiment [3] addresses T2, Adrenergic receptor alpha-1 (Rattus norvegicus, UniProt P15823+P23944+P43140).
T2 sequence (P15823 whole entry): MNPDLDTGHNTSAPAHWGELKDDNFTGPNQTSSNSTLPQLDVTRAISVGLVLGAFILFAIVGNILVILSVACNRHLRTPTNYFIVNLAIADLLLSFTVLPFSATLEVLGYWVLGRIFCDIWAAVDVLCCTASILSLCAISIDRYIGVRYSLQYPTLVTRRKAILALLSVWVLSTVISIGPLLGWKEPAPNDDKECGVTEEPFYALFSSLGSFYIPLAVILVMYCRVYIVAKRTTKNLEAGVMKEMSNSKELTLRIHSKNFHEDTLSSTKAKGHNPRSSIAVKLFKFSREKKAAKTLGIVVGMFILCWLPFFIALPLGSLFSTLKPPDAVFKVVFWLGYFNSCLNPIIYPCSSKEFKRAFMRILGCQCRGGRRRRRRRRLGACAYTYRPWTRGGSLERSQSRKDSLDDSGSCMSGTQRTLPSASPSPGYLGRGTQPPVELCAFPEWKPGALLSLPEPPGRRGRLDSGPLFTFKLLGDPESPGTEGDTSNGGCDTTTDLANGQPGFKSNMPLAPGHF
T2 sequence (P23944 whole entry): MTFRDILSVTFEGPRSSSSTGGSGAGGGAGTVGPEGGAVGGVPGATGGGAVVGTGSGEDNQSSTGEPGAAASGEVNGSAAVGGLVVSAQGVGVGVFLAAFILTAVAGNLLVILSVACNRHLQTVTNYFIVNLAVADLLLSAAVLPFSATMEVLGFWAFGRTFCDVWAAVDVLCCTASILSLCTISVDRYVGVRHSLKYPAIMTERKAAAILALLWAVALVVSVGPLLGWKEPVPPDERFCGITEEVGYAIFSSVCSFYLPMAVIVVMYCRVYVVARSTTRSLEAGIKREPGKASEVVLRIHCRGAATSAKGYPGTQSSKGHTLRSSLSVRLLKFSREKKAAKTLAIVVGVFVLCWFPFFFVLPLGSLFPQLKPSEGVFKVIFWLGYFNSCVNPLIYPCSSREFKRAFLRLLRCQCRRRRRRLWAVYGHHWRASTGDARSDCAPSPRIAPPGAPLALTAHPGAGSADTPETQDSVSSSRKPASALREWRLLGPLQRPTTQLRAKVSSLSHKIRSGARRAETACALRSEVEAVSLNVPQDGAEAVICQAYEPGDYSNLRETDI
T2 sequence (P43140 whole entry): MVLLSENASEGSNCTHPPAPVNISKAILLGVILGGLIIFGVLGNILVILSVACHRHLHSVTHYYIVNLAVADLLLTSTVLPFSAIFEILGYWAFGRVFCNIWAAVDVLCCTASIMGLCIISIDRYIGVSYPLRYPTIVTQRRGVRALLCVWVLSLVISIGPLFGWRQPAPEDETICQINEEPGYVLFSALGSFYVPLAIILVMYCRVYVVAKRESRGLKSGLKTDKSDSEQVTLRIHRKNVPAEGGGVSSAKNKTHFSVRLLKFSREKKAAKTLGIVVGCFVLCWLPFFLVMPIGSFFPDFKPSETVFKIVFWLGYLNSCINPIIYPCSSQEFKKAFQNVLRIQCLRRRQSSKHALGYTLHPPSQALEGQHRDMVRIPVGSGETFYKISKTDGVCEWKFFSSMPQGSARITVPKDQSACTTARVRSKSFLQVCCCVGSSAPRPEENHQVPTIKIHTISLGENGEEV
Nature of the experiment: Displacement of [3H]prazosin from alpha1 adrenoceptor in Sprague-Dawley albinus rat cerebral cortex membranes after 30 mins. The format is cell membranes, Membrane. The essentials:
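Rat cerebral cortex membranes (about 250 μg protein; male Sprague–Dawley, 180–200 g) in 50 mM Tris-HCl with 10 mM MgCl2, pH 7.4. Incubation was 30 min at 25 °C with 0.2 nM [3H]prazosin and six competitor concentrations. Nonspecific binding was set with 10 μM phentolamine.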

The target of experiment [4] is T3, 5-hydroxytryptamine receptor 1A (Homo sapiens, UniProt P08908).
T3 sequence (P08908 whole entry): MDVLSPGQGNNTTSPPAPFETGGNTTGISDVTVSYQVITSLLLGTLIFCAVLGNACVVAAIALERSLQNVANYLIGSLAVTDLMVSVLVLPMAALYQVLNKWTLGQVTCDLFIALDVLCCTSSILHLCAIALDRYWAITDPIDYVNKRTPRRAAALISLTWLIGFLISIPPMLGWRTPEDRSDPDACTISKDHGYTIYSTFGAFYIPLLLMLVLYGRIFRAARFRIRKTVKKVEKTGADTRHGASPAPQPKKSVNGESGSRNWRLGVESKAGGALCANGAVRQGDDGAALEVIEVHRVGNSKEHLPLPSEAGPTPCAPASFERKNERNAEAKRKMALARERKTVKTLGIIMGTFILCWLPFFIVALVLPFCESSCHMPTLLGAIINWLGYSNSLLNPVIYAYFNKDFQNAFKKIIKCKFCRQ
Nature of the experiment: Agonist activity at human 5HT1A receptor expressed in human HeLa cells assessed as inhibition of forskolin-stimulated cAMP production […] measured after 2 hrs by RIA. It is filed as functional, cell-based. The essentials: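 HeLa cells stably expressing the h5-HT1AR, grown in DMEM with 2 mM glutamine, 1 mM pyruvate and 10% heat-inactivated FCS, and used after 2–3 days at about 7.5 × 10^4 cells/well. After a PBS wash, cells were incubated 10 min in PBS with 0.5 mM isobutylmethylxanthine and 10 μM forskolin, with or without compound. The reaction was stopped with ice-cold ethanol, extracted 2 h and lyophilized; cAMP was measured by RIA.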

The target of experiment [5] is T4, 5-hydroxytryptamine receptor 1A (Homo sapiens) (UniProt P08908).
T4 sequence (whole entry): T3 sequence (P08908 whole entry)
Description: Agonist activity at human 5HT1A receptor expressed in human HeLa cells assessed as inhibition of forskolin-stimulated cAMP production pretreated 20 mins before forskolin challenge measured after 2 hrs by RIA relative to control. The format is functional, cell-based.

Experiment [6] can be described thus: Neuroprotective activity in Wistar rat hippocampi primary neuronal cells assessed as protection against oxygen-glucose deprivation induced cell death at 10 uM after 18 hrs by MTT assay. The format is functional, Hippocampus, Primary neuron.

Turning to `Cl.O=C1C2CCCN2C(=O)CN1CCCCNCC1CCc2ccccc2O1` (stereo unspecified), the inhibition constant (Ki) is 21 nM in experiment [1], > 1000 nM in experiment [2] and 107 nM in experiment [3]. Besides, the half-maximal effective concentration (EC50) in experiment [4] was 123 nM. Further, the maximal effect (Emax) in experiment [5] was found to be 87.6%. Further, the Activity in experiment [6] turned out to be 66%.
